Read-outs that look alike come from different tables or passages of the source. Marks after values point to notes of the source that are not given here.
Experiments:
[1] = type: in vivo, human; details: for AUC0–96h, geometric mean (CV%) / AUC0–48h, geometric mean (CV%) / t 1/2, geometric mean (CV%) / t max,1, median (range): plasma, raloxifene 60 mg oral
Summary of the method: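 Open-label fixed-sequence crossover in 16 healthy adults (8 male, 8 female), arms ≥7 days apart, fasted from midnight. Oral 60 mg test compound tablet with 240 mL water at 50°C (baseline) or brewed green tea. Acute: tea (one bag, 240 mL water, 80°C, 3 min, cooled to 50°C) given with dose, then at 4 and 8 h. Chronic: tea three times daily for 4 days, then day 5 as acute.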

[2] = Follow-up exploratory clinical study: plasma pharmacokinetics; type: in vivo, human; details: follow-up study; for AUC0–48h green tea/baseline ratio (90% CI) / Cmax,1 green tea/baseline ratio (90% CI): acute green tea vs baseline; for AUC0–48h, geometric mean (CV%) / t max,1, median (range) / Cmax: plasma; for Cmax: read-out: Cmax,1, geometric mean (CV%)
Summary of the method: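 Six healthy adults (3 male, 3 female) in sequential arms ≥7 days apart: oral test compound with water, then with acute brewed green tea, then tea alone. Plasma sampled 0–48 h at the main-study times. Analysed by UHPLC–MS/MS for parent and glucuronides. […] Green tea/baseline ratios on log-transformed data, paired two-tailed t-test.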

[3] = 16 healthy adults, baseline (water)

Compound	Metabolite‐to‐parent AUC0–96h ratio, geometric mean (CV%) ([1]; acute green tea)	AUC0–48h green tea/baseline ratio (90% CI) ([1]; acute green tea vs baseline)	AUC0–96h green tea/baseline ratio (90% CI) ([1]; acute green tea vs baseline)	Cmax,1 green tea/baseline ratio (90% CI) ([1]; acute green tea vs baseline)	t 1/2 green tea/baseline ratio (90% CI) ([1]; acute green tea vs baseline)	Metabolite‐to‐parent AUC0–96h ratio, geometric mean (CV%) ([1]; baseline (water))	Metabolite‐to‐parent AUC0–96h ratio, geometric mean (CV%) ([1]; chronic green tea)	AUC0–48h green tea/baseline ratio (90% CI) ([1]; chronic green tea vs baseline)	AUC0–96h green tea/baseline ratio (90% CI) ([1]; chronic green tea vs baseline)	Cmax,1 green tea/baseline ratio (90% CI) ([1]; chronic green tea vs baseline)	t 1/2 green tea/baseline ratio (90% CI) ([1]; chronic green tea vs baseline)	AUC0–96h, geometric mean (CV%) [1, 3]	AUC0–48h, geometric mean (CV%) ([1]; acute green tea)	AUC0–96h, geometric mean (CV%) ([1]; acute green tea)	t 1/2, geometric mean (CV%) ([1]; acute green tea)	t max,1, median (range) ([1]; acute green tea)	AUC0–48h, geometric mean (CV%) ([1]; baseline (water))	t 1/2, geometric mean (CV%) ([1]; baseline (water))	t max,1, median (range) ([1]; baseline (water))	AUC0–48h, geometric mean (CV%) ([1]; chronic green tea)	further results
O=C(c1ccc(OCCN2CCCCC2)cc1)c1c(-c2ccc(O[C@@H]3O[C@H](C(=O)O)[C@@H](O)[C@H](O)[C@H]3O)cc2)sc2cc(O)ccc12 [Raloxifene 4′‐glucuronide, raloxifene 4′‐glucuronide]	161 (36)	0.54 (0.43–0.68)	0.57 (0.45–0.73)	0.42 (0.31–0.57)	0.91 (0.72–1.16)	160 (34)	159 (34)	0.57 (0.43–0.76)	0.65 (0.51–0.82)	0.46 (0.31–0.70)	0.92 (0.72–1.18)	2350 (45) nM‐h	1080 (55) nM‐h	1350 (69)** nM‐h	15.9 (66) h	1.5 (0.5–6) h	1990 (48) nM‐h	17.0 (57)^b h	1.25 (0.25–4) h	1134 (56) nM‐h	AUC0–96h, geometric mean (CV%) ([1]; chronic green tea): 1520 (76)* nM‐h; t 1/2, geometric mean (CV%) ([1]; chronic green tea): 15.6 (48)^b h; t max,1, median (range) ([1]; chronic green tea): 1.25 (0.5–3) h; Metabolite‐to‐parent AUC0–48h ratio, geometric mean (CV%) ([2]; acute green tea): 184 (25); AUC0–48h green tea/baseline ratio (90% CI) [2]: 0.93 (0.81–1.06); Cmax,1 green tea/baseline ratio (90% CI) [2]: 0.79 (0.68–0.93); Metabolite‐to‐parent AUC0–48h ratio, geometric mean (CV%) ([2]; baseline): 179 (23); AUC0–48h, geometric mean (CV%) ([2]; acute green tea): 1368 (50) ^* nM‐h; t max,1, median (range) ([2]; acute green tea): 1 (0.5–1) h; t max,1, median (range) ([2]; baseline): 1.25 (1–3) h; AUC0–48h, geometric mean (CV%) ([2]; six healthy adults, baseline): 1473 (50) nM‐h; Cmax ([2]; acute green tea): 75 nM; Cmax ([2]; baseline): 94.4 nM
O=C(c1ccc(OCCN2CCCCC2)cc1)c1c(-c2ccc(O)cc2)sc2cc(O[C@@H]3O[C@H](C(=O)O)[C@@H](O)[C@H](O)[C@H]3O)ccc12 [Raloxifene 6‐glucuronide, raloxifene 6‐glucuronide]	39 (43)	0.57 (0.45–0.74)	0.60 (0.47–0.77)	0.38 (0.23–0.63)	1.08 (0.90–1.31)	37 (45)	37 (44)	0.59 (0.43–0.79)	0.67 (0.53–0.86)	0.50 (0.35–0.73)	0.92 (0.76–1.12)	535 (48) nM‐h	255 (68) nM‐h	324 (79)* nM‐h	20.5 (36)^b h	1.5 (0.5–4) h	444 (56) nM‐h	18.9 (40)^b h	1.5 (1–4) h	261 (57) nM‐h	AUC0–96h, geometric mean (CV%) ([1]; chronic green tea): 360 (78) nM‐h; t 1/2, geometric mean (CV%) ([1]; chronic green tea): 17.8 (46)^c h; t max,1, median (range) ([1]; chronic green tea): 1.5 (1–6) h; Metabolite‐to‐parent AUC0–48h ratio, geometric mean (CV%) ([2]; acute green tea): 22 (50); AUC0–48h green tea/baseline ratio (90% CI) [2]: 0.88 (0.73–1.06); Cmax,1 green tea/baseline ratio (90% CI) [2]: 0.73 (0.60–0.88); Metabolite‐to‐parent AUC0–48h ratio, geometric mean (CV%) ([2]; baseline): 23 (47); AUC0–48h, geometric mean (CV%) ([2]; acute green tea): 166 (61) nM‐h; t max,1, median (range) ([2]; acute green tea): 1 (1–3) h; t max,1, median (range) ([2]; baseline): 1.25 (1–3) h; AUC0–48h, geometric mean (CV%) ([2]; six healthy adults, baseline): 189 (46) nM‐h; Cmax ([2]; acute green tea): 6.85 nM; Cmax ([2]; baseline): 9.39 nM

— PMC10582660 (Clinical and Translational Science, 2023)
